Data reported in PubChem BioAssay.
Inconclusive results are not listed.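 Rule for the calls, unless noted: active = inhibition over a set limit, the all-compound mean plus 3 SD, in both replicate runs; inconclusive = over that limit in just one replicate run; inactive = at or under that limit in both runs.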

Legend:
[1] = S. cerevisiae growth inhibition in permissive medium (OD615), pilot counter-assay for S. cerevisiae lifespan shortening project, permissive growth control (AID 705;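 active = growth inhibition above 25% in both replicates, a cutoff set 3 SD above the mean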); conditions: OD615, 24 h, at 10 µM, active compounds read high
Method in brief: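 Material: engineered DeaD yeast; compound dosing: one dose 10 µM, DMSO 0.25% final; measure: yeast growth inhibition indicated by reduced 24 h OD615; detection: OD615 turbidity read; incubation: cells pre-grown 4 h, then 24 h compound exposure, 30 °C humidified; medium: permissive synthetic complete medium with raffinose and galactose carbon sources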

[2] = S. cerevisiae growth inhibition in restrictive medium, OD615, pilot screen, restrictive growth control, yeast lifespan reduction project (AID 706;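 active = growth inhibition above a set limit, 3 SD over mean compound inhibition, in both replicates, cut at about 43% in these data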;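 note: modified DeaD lifespan yeast strain shifted to restrictive glucose medium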); conditions: OD615, 48 h, at 10 µM, active compounds read high
Method in brief: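 material = engineered S. cerevisiae DeaD strain | medium = glucose-based CSMM-D restrictive medium | times = 4 h pre-incubation, 48 h exposure at 30 °C | technique = OD615 absorbance reading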

[3] = doxorubicin toxicity protection in MRP-1 cells – H69AR cells, CellTiter-Glo, duplicate, MRP-1 activator project, pilot screen (AID 807;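 active = viability increase at or above a cutoff of the median across tested compounds plus 3 SD, cut at about 8.5% in these data, passing the limit was not always enough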;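 note: compound pretreatment 18-22 h then 72 h combined with doxorubicin; 0% = doxorubicin alone and 100% = vehicle without doxorubicin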); conditions: H69AR viability with doxorubicin, CellTiter-Glo luminescence; at 10 µM; active compounds read high
[4] = viability of HCT116 without oncogenic beta-catenin – human colon tumor cells, pilot screen (AID 823;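 active = cell viability at or below a set limit in both duplicate runs, the limit being the all-compound median minus 4 SD, cut at about 23% in these data, passing the limit was not always enough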;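 note: 0% = wells killed by 20 µM Hyamine and 100% = untreated DMSO cell wells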); conditions: HCT116 beta-catenin knockout viability, CellTiter-Glo, 60 h; at 10 µM; active compounds read low
[5] = viability of PTEN-null HCT116 cells – cell-based, HCT116 clonal line, CellTiter-Glo, pilot screen (AID 824;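 active = viability at or below 27.92% in each of two runs, the all-compound median minus 4 SD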;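 note: 0% = 20 µM Hyamine control and 100% = vehicle cell control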); conditions: HCT116 PTEN-deleted viability, 60 h, at 10 µM, active compounds read low
[6] = RAM pathway blockade in budding yeast – dse1pr::URA3 reporter, 5-FOA selection, pilot screen (AID 869);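 note: 0% = DMSO wells with no growth and 100% = 10 µM 1-NA-PP1 with full growth; RAM network block rescues cells from 5-FOA so hits raise OD615 growth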; conditions: S. cerevisiae dse1pr::URA3 5-FOA growth, OD615, 2 d; at 10 µM; active compounds read high; strain carries analog-sensitive mutant Cbk1 kinase
[7] = RAM signaling pathway blockade in yeast – S. cerevisiae, Pdr1DBD-CYC8 efflux-inhibited sensitized strain, primary screen (AID 1298;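 active = RAM network inhibition above 8.4% in each of two replicates, 3 SD over the compound average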;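 note: 0% = DMSO untreated cells without growth and 100% = 10 µM 1-NA-PP1 full growth; higher means more yeast growth rescued from 5-FOA killing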); conditions: S. cerevisiae cbk1-as DSE1-URA3 strain, 5-FOA growth OD615, 2 d; at 50 µM; active compounds read high

CCOC(=O)NC(Nc1ccc(C)cn1)(C(F)(F)F)C(F)(F)F
inactive: growth inhibition [1] 11.5% | growth inhibition [2] 4.23% | viability increase [3] -1.59% | viability [4] 95.2% | viability [5] 100% | inhibition [6] 0.545% | RAM network inhibition [7] 0.7%

O=C(CSc1ncccn1)NCCc1ccccc1
inactive: growth inhibition [1] -4.5% | growth inhibition [2] 2.61% | viability increase [3] -1.26% | viability [4] 96% | viability [5] 97.2% | inhibition [6] 2.3% | RAM network inhibition [7] 2.5%

CCn1c(SCC(=O)NCCOc2ccccc2)nc2ccccc2c1=O
inactive: growth inhibition [1] -0.73% | growth inhibition [2] -21.3% | viability increase [3] -1.87% | viability [4] 93.8% | viability [5] 92.6% | inhibition [6] 1.08% | RAM network inhibition [7] 4.35%

COc1ccc(OC)c(C2NC(=O)NC(C)=C2C(=O)Nc2ccc(C)cc2C)c1 (configuration not stated)
inactive: growth inhibition [1] -7.68% | growth inhibition [2] 4.14% | viability increase [3] 0.67% | viability [4] 101% | viability [5] 100% | inhibition [6] 1.77% | RAM network inhibition [7] 2.4%

O=C(CSc1nc2sc3c(c2c(=O)n1-c1ccccc1)CCCC3)NCc1ccco1
inactive: growth inhibition [1] -7.07% | growth inhibition [2] -5.03% | viability increase [3] -7.21% | viability [4] 53.7% | viability [5] 53.8% | inhibition [6] 3.98% | RAM network inhibition [7] 6.12%

COCC(=O)NCc1nc2ccccc2n1Cc1ccccc1F
inactive: growth inhibition [1] -7.99% | growth inhibition [2] -15.2% | viability increase [3] -1.11% | viability [4] 98.2% | viability [5] 99.2% | inhibition [6] 1.59% | RAM network inhibition [7] 0.88%

CCOCCCNC(=O)C(c1ccc(Cl)cc1)N1CCN(c2ccccc2)CC1 (configuration not stated)
inactive: growth inhibition [1] -7.14% | growth inhibition [2] 6.11% | viability increase [3] -2.39% | viability [4] 87% | viability [5] 85% | inhibition [6] 0.95% | RAM network inhibition [7] 3.13%

CCN1C(=O)c2ccccc2Sc2ccc(C(=O)NCCN3CCOCC3)cc21
inactive: growth inhibition [1] -6.92% | growth inhibition [2] -7.4% | viability increase [3] -0.43% | viability [4] 110% | viability [5] 101% | inhibition [6] -0.985% | RAM network inhibition [7] 2.02%

Cc1ccc(C(=O)c2cc3c(cc2N)OCCO3)cc1
inactive: growth inhibition [1] -11.6% | growth inhibition [2] -21.8% | viability increase [3] -3.61% | viability [4] 91.2% | viability [5] 89.2% | inhibition [6] 0.27% | RAM network inhibition [7] 3.36%

CCOc1ccc(NC(=O)N(C2CCCCC2)C2CCN(C(C)=O)CC2)cc1
inactive: growth inhibition [1] -8.37% | growth inhibition [2] 6.87% | viability increase [3] -0.8% | viability [4] 102% | viability [5] 100% | inhibition [6] 0.795% | RAM network inhibition [7] 3.05%

Cc1csc(NC(=O)C(CC(C)C)NS(=O)(=O)c2ccc3c(c2)oc(=O)n3C)n1 (configuration not stated)
inactive: growth inhibition [1] 2.94% | growth inhibition [2] -3.39% | viability increase [3] -0.77% | viability [4] 103% | viability [5] 106% | inhibition [6] 1.33% | RAM network inhibition [7] 2.74%

Cn1c(=O)oc2cc(S(=O)(=O)NCCCN3CCCC3=O)ccc21
inactive: growth inhibition [1] -7.4% | growth inhibition [2] -6.43% | viability increase [3] -2.65% | viability [4] 99% | viability [5] 98.7% | inhibition [6] 0.615% | RAM network inhibition [7] 0.74%

O=C1Nc2ccccc2C(O)(C(=O)NCc2ccco2)N1c1ccc(Cl)cc1 (configuration not stated)
inactive: growth inhibition [1] -7.58% | growth inhibition [2] -16.5% | viability increase [3] -4.11% | viability [4] 98.6% | viability [5] 94.5% | inhibition [6] 1.98% | RAM network inhibition [7] 4.83%

Cc1nc2ccc(S(=O)(=O)NC(C(=O)N3CCCCCC3)C(C)C)cc2s1 (configuration not stated)
inactive: growth inhibition [1] -11.3% | growth inhibition [2] -4.58% | viability increase [3] -1.12% | viability [4] 97.5% | viability [5] 87.8% | inhibition [6] 2.01% | RAM network inhibition [7] 2.77%

Cc1cc(Cl)ccc1N=Cc1c(O)n(C)c(=O)n(C)c1=O
inactive: growth inhibition [1] 1.62% | growth inhibition [2] 1.2% | viability increase [3] 2.36% | viability [4] 106% | viability [5] 105% | inhibition [6] 0.11% | RAM network inhibition [7] -1.25%

CCOC(=O)N1CCN(C(=O)C2CCCN(c3nc4ccc(OCC)cc4s3)C2)CC1 (configuration not stated)
inactive: growth inhibition [1] -6.49% | growth inhibition [2] -7.45% | viability increase [3] -1.32% | viability [4] 90.6% | viability [5] 89.7% | inhibition [6] 0.33% | RAM network inhibition [7] 5.16%

CN(C)c1cccc(NC(=O)Cc2ccc(F)cc2)c1
inactive: growth inhibition [1] -11.6% | growth inhibition [2] -21.4% | viability increase [3] -4.02% | viability [4] 85.4% | viability [5] 84.2% | inhibition [6] 1.14% | RAM network inhibition [7] 5.85%

Cc1cc2cc(CNC(=O)c3ccc(Br)o3)ccc2[nH]1
inactive: growth inhibition [1] -6.49% | growth inhibition [2] -9.17% | viability increase [3] -1.33% | viability [4] 86.5% | viability [5] 85.1% | inhibition [6] 3.64% | RAM network inhibition [7] 8.22%

O=C(CSc1nc2c(cnn2-c2ccc(F)cc2)c(=O)[nH]1)N1CCCc2ccccc21
inactive: growth inhibition [1] -2.67% | growth inhibition [2] -5.17% | viability increase [3] -3.32% | viability [4] 87.2% | viability [5] 83% | inhibition [6] 1.2% | RAM network inhibition [7] 4.44%

CCN1CCN(S(=O)(=O)c2ccc3[nH]c(=O)oc3c2)CC1
inactive: growth inhibition [1] -9.66% | growth inhibition [2] -6.6% | viability increase [3] -0.48% | viability [4] 104% | viability [5] 107% | inhibition [6] 1.5% | RAM network inhibition [7] 4.74%

C=CCNc1nc2c(c(=O)n(C)c(=O)n2C)n1CC
inactive: growth inhibition [1] 1.76% | growth inhibition [2] 3.36% | viability increase [3] -2.38% | viability [4] 107% | viability [5] 99.1% | inhibition [6] 2.24% | RAM network inhibition [7] 3.73%

Clc1ccc(Cc2nnc(-c3ccccc3Br)o2)cc1
inactive: growth inhibition [1] 1.55% | growth inhibition [2] -0.37% | viability increase [3] 4.88% | viability [4] 101% | viability [5] 91.3% | inhibition [6] -0.5% | RAM network inhibition [7] 3.39%

COC(=O)N1CC(C)N(C(=O)OC)CC1C (configuration not stated)
inactive: growth inhibition [1] -8.79% | growth inhibition [2] 3.85% | viability increase [3] -2.14% | viability [4] 95.2% | viability [5] 95.6% | inhibition [6] 0.745% | RAM network inhibition [7] 6.61%

CCOC(=O)c1ccc(NC(=O)NCCN2CCCCC2)cc1
inactive: growth inhibition [1] -0.03% | growth inhibition [2] -4.93% | viability increase [3] -0.32% | viability [4] 105% | viability [5] 100% | inhibition [6] 1.49% | RAM network inhibition [7] 3.62%

CCCC(=O)N1CCN(C2=NS(=O)(=O)c3ccccc32)CC1
inactive: growth inhibition [1] -0.28% | growth inhibition [2] 12.9% | viability increase [3] -0.68% | viability [4] 103% | viability [5] 98.5% | inhibition [6] -0.175% | RAM network inhibition [7] 3.82%

COc1cccc(C2CC(c3ccccc3)Nc3nc(N)nn32)c1 (configuration not stated)
inactive: growth inhibition [1] -2.81% | growth inhibition [2] 7.94% | viability increase [3] 0.44% | viability [4] 94.9% | viability [5] 93.5% | inhibition [6] 1.83% | RAM network inhibition [7] 3.16%

COCCNC(=O)CS(=O)Cc1nc(-c2ccc(Cl)cc2)oc1C (configuration not stated)
inactive: growth inhibition [1] -6.59% | growth inhibition [2] -1.85% | viability increase [3] -0.72% | viability [4] 94.7% | viability [5] 95.1% | inhibition [6] 3.21% | RAM network inhibition [7] 0.65%

COCC(C)NC(=O)c1cc(-c2ccc(O)cc2)on1 (configuration not stated)
inactive: growth inhibition [1] -1.88% | growth inhibition [2] 4.68% | viability increase [3] -3.12% | viability [4] 105% | viability [5] 100% | inhibition [6] 2.48% | RAM network inhibition [7] 0.94%

COC(=O)c1c(C)oc2ccc(OC(=O)c3cccs3)cc12
inactive: growth inhibition [1] 4.65% | growth inhibition [2] -15% | viability increase [3] 1.81% | viability [4] 96.3% | viability [5] 99.5% | inhibition [6] 0.81% | RAM network inhibition [7] 0.1%

O=C(NCCc1ccccc1)C1CCN(S(=O)(=O)c2cccnc2)CC1
inactive: growth inhibition [1] -7.37% | growth inhibition [2] 0.25% | viability increase [3] -0.16% | viability [4] 104% | viability [5] 94.8% | inhibition [6] 1.88% | RAM network inhibition [7] 1.62%

O=C(NCc1ccccc1Cl)c1cnc2n(c1=O)CCS2
inactive: growth inhibition [1] 3.67% | growth inhibition [2] 0.685% | viability increase [3] -0.78% | viability [4] 99.9% | viability [5] 96.9% | inhibition [6] 0.995% | RAM network inhibition [7] -0.68%

CCOC(=O)N1CCN(C(=O)c2ccc3c(SCC(=O)O)c4c(nc3c2)CCC4)CC1
inactive: growth inhibition [1] -7.38% | growth inhibition [2] 3.22% | viability increase [3] -1.86% | viability [4] 102% | viability [5] 93% | inhibition [6] 0.9% | RAM network inhibition [7] 2.81%

CC(=O)NCc1nc2ccccc2n1Cc1ccccc1F
inactive: growth inhibition [1] -7.66% | growth inhibition [2] -15.8% | viability increase [3] -0.31% | viability [4] 108% | viability [5] 104% | inhibition [6] 3.39% | RAM network inhibition [7] 2.03%

Cc1cccc(-c2noc(CCc3ccccc3)n2)c1
inactive: growth inhibition [1] -13.3% | growth inhibition [2] -12% | viability increase [3] 0.39% | viability [4] 102% | viability [5] 98.1% | inhibition [6] 1.13% | RAM network inhibition [7] 2.14%

CCCCN=C(C)c1c(O)c2ccccc2oc1=O
inactive: growth inhibition [1] -2.92% | growth inhibition [2] 5.07% | viability increase [3] -1.49% | viability [4] 102% | viability [5] 95.9% | inhibition [6] 0.01% | RAM network inhibition [7] -2%

O=c1cc(-c2ccccc2Cl)c2c([nH]1)CCC2
inactive: growth inhibition [1] -9.7% | growth inhibition [2] 0.91% | viability increase [3] -2.8% | viability [4] 94.5% | viability [5] 87.2% | inhibition [6] 1.71% | RAM network inhibition [7] 0.26%
